The results in this text go back to ChEMBL document CHEMBL1146563, “CT2108A and B: New fatty acid synthase inhibitors as antifungal agents” (J Nat Prod, 2003).

Values after ≈ are worked out from the molar mass of the structure shown. Active and inactive are the calls of the source. Bounds are passed on as bounds.

For test [1], the system named is Candida albicans. Kind of test: Antifungal activity against Candida albicans by microdilution spectrophotometric method in presence of mysteric acid. The test is classed as functional. The essentials: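 Growth inhibition of C. albicans in a medium supplemented with 1.0% Tween 40 and 0.03% mysteric acid (long-chain fatty acids).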
For orientation: Broth dilution looks for growth in wells or tubes with falling amounts of substance.

Test [2] addresses Fatty acid synthase (Homo sapiens, UniProt P49327). Kind of test: Inhibition of FAS in human ZR-75-1 cells by spectrophotometry. It is filed as cell-based.
In test [3] the test system is Candida albicans. Kind of test: Antifungal activity against Candida albicans assessed as hazy zone of inhibition by disk diffusion assay. The test is classed as functional. The gist of the method:
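Disk diffusion on C. albicans; the zone of growth inhibition around the disk is read and reported as diameter in mm.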
Background: In agar diffusion tests the substance spreads into inoculated agar from a disc or well.

Test [4] relates to Candida albicans. Put plainly: Antifungal activity against Candida albicans by microdilution spectrophotometric method. It is filed as functional.
A short description of test [5]: Inhibition of Candida albicans SC5314 FAS by spectrophotometry.
Test [6] has as its system Cryptococcus neoformans. Kind of test: Antifungal activity against Cryptococcus neoformans after 24 hrs. The test is classed as functional. The gist of the method: (§1)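 Minimum inhibitory concentration against clinical isolates, read at 24 h and at 48 h. Isolates tested: C. albicans 4, C. tropicalis 1, C. lusitaniae 3, C. guilliermondii 1, C. krusei 3, C. glabrata 3, C. parapsilosis 4, C. dubliniensis 2, S. cerevisiae 4, Cryptococcus neoformans 2, Cryptococcus laurentii 2.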

Test [7] deals with Candida tropicalis. Put plainly: Antifungal activity against Candida tropicalis after 24 hrs. The test is classed as functional. The gist of the method: as §1
Test [8] deals with Candida parapsilosis. Kind of test: Antifungal activity against Candida parapsilosis after 24 hrs. The test is classed as functional. Particulars: Lodderomyces parapsilosis. The essentials:
as §1

Test [9] deals with Cryptococcus neoformans. Put plainly: Antifungal activity against Cryptococcus neoformans after 48 hrs. The test is classed as functional. The gist of the method: as §1
In test [10] the test system is Clavispora lusitaniae. Put plainly: Antifungal activity against Candida lusitaniae after 24 hrs. It is filed as functional. The essentials: as §1
The subject of test [11] is Papiliotrema laurentii. Kind of test: Antifungal activity against Cryptococcus laurentii after 48 hrs. It is filed as functional. The gist of the method:
as §1

In test [12] the test system is Pichia kudriavzevii. Kind of test: Antifungal activity against Candida krusei after 24 hrs. It is filed as functional. The essentials:
as §1

The test system of test [13] is Candida dubliniensis. Put plainly: Antifungal activity against Candida dubliniensis after 24 hrs. The test is classed as functional. The gist of the method: as §1
Test [14] has as its system Nakaseomyces glabratus. Put plainly: Antifungal activity against Candida glabrata after 24 hrs. The test is classed as functional. The essentials: as §1
In test [15] the test system is Candida tropicalis. Put plainly: Antifungal activity against Candida tropicalis after 48 hrs. It is filed as functional. The gist of the method:
as §1

In test [16] the test system is Papiliotrema laurentii. Put plainly: Antifungal activity against Cryptococcus laurentii after 24 hrs. It is filed as functional. The essentials:
as §1

Test [17] concerns Meyerozyma guilliermondii. Put plainly: Antifungal activity against Candida guilliermondii after 48 hrs. It is filed as functional. The essentials: as §1
For test [18], the system named is Candida dubliniensis. Kind of test: Antifungal activity against Candida dubliniensis after 48 hrs. It is filed as functional. The essentials: as §1
In test [19] the test system is Clavispora lusitaniae. Kind of test: Antifungal activity against Candida lusitaniae after 48 hrs. The test is classed as functional. The essentials:
as §1

The test system of test [20] is Candida parapsilosis. Put plainly: Antifungal activity against Candida parapsilosis after 48 hrs. The test is classed as functional. The following applies: Lodderomyces parapsilosis. The essentials:
as §1

Test [21] concerns Saccharomyces cerevisiae. Kind of test: Antifungal activity against Saccharomyces cerevisiae after 24 hrs. The test is classed as functional. The essentials: as §1
For test [22], the system named is Nakaseomyces glabratus. Put plainly: Antifungal activity against Candida glabrata after 48 hrs. It is filed as functional. The essentials:
as §1

The test system of test [23] is Candida albicans. Put plainly: Antifungal activity against Candida albicans after 24 hrs. The test is classed as functional. The essentials: as §1
Test [24] relates to Saccharomyces cerevisiae. Put plainly: Antifungal activity against Saccharomyces cerevisiae after 48 hrs. The test is classed as functional. The essentials:
as §1

The subject of test [25] is Candida albicans. Put plainly: Antifungal activity against Candida albicans assessed as clear zone of inhibition by disk diffusion assay. The test is classed as functional. The gist of the method: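 Disk diffusion on C. albicans; the zone of inhibition is measured in mm.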
For test [26], the system named is Candida albicans. Kind of test: Antifungal activity against Candida albicans after 48 hrs. It is filed as functional. The essentials: as §1
In test [27] the test system is Pichia kudriavzevii. Kind of test: Antifungal activity against Candida krusei after 48 hrs. The test is classed as functional. The essentials:
as §1

Test [28] concerns Meyerozyma guilliermondii. Put plainly: Antifungal activity against Candida guilliermondii after 24 hrs. The test is classed as functional. The essentials:
as §1

Sequence of Fatty acid synthase (P49327 whole entry, the tested form may be a part): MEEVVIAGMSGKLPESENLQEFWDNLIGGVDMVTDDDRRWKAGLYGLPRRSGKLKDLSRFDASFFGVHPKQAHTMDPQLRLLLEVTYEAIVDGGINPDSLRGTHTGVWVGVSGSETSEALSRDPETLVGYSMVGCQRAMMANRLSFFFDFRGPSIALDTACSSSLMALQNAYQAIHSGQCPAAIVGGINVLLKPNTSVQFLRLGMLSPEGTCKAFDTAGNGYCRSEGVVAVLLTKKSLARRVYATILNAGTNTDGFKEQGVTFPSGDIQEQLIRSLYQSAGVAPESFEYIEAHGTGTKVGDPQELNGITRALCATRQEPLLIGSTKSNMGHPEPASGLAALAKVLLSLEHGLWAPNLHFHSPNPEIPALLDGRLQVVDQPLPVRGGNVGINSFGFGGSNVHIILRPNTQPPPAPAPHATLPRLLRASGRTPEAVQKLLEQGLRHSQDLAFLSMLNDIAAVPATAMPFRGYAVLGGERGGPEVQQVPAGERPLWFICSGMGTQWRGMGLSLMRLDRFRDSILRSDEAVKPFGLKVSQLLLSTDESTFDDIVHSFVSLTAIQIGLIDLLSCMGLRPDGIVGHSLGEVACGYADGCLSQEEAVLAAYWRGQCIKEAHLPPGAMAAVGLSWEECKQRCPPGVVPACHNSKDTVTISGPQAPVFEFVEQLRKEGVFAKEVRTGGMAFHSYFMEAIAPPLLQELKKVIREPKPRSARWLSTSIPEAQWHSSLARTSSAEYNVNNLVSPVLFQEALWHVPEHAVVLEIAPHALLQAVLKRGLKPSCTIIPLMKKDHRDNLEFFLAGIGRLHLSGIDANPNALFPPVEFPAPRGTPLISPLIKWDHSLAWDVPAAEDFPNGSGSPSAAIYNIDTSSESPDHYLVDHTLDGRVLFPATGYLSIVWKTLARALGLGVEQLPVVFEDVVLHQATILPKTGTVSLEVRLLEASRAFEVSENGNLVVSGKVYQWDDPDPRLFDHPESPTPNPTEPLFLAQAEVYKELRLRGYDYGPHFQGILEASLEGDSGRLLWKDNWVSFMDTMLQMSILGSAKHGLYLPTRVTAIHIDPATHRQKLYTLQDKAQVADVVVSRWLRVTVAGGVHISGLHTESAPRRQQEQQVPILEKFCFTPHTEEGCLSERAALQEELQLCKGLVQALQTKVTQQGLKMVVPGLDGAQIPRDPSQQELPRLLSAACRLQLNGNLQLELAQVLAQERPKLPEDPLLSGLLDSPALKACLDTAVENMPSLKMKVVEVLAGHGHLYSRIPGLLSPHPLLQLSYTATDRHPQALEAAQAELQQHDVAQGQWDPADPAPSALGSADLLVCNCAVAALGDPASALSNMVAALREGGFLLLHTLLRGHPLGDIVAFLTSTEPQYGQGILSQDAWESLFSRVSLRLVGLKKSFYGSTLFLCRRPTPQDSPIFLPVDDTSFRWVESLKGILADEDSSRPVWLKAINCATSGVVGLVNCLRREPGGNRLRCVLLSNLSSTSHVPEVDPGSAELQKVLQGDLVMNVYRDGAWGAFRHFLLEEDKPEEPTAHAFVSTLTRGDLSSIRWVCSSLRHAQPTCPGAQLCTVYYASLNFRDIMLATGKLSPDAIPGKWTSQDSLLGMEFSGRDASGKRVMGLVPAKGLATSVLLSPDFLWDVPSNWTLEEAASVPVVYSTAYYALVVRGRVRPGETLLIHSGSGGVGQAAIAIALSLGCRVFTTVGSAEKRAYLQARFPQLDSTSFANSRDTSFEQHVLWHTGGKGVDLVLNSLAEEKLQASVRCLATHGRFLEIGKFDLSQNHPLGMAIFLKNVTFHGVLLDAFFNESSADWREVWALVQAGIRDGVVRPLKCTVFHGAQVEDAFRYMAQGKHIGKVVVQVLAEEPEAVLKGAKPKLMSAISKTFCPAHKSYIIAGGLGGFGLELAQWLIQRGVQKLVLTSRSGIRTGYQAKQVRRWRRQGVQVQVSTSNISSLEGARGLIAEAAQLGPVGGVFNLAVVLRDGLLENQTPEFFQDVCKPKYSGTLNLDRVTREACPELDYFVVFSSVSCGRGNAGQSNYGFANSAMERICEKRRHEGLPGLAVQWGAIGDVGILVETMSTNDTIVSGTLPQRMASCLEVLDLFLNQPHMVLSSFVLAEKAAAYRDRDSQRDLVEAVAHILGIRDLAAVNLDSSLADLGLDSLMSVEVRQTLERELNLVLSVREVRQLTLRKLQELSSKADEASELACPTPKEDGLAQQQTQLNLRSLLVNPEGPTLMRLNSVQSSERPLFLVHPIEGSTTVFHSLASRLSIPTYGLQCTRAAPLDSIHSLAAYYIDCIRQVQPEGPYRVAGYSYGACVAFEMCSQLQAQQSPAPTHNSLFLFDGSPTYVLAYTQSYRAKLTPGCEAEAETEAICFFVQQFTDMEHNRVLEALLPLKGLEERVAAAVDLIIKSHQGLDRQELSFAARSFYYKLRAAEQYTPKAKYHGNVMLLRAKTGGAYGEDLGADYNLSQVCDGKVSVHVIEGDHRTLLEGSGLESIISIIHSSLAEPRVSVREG

The term MIC denotes the lowest concentration found to suppress growth. In general, IC50 refers to the concentration at which inhibition is half-maximal. One may read the MFC as the smallest concentration meeting the test's criterion for killing the fungus. Low readings indicate greater fungicidal potency, high ones weaker fungicidal potency. With `C/C=C/C/C=C/CCC(=O)[C@H]1O[C@H]1C(N)=O` [CERULENIN], the MIC was over 1000 µg/mL in test [1] and 5 µg/mL (≈ 22.4 µM) in test [4]. Also, the IC50 is 2.24 µM in [2] and 0.5 µg/mL (≈ 2.24 µM) in test [5]. Moreover, the “inhibition zone (IZ)” value in [3] came out at 20 mm. This compound also had a minimal fungicidal concentration (MFC) in test [4] of 5 µg/mL (≈ 22.4 µM).

As to `C/C=C/C=C/C=C/C1=CC2=CC(=O)[C@](C)(OC(=O)C[C@H](C)O)C(=O)C2=CO1`, the MIC in [1] was 50 µg/mL; in test [6], under 1.6 µg/mL; in test [7], 6.25 µg/mL (≈ 16.9 µM); in test [8], 14.8 µg/mL (≈ 40 µM); in test [9], under 1.6 µg/mL; in [10], 16.3 µg/mL (≈ 44 µM). Also, the MIC is under 1.6 µg/mL in [11]; 3.13 µg/mL (≈ 8.45 µM) in test [4]; 25 µg/mL (≈ 67.5 µM) in test [12]; 12.5 µg/mL (≈ 33.7 µM) in test [13]; 25 µg/mL (≈ 67.5 µM) in test [14]; 6.25 µg/mL (≈ 16.9 µM) in test [15]. The MIC is under 1.6 µg/mL in test [16]; 1.6 µg/mL (≈ 4.32 µM) in test [17]; 12.5 µg/mL (≈ 33.7 µM) in [18]; 41.6 µg/mL (≈ 112 µM) in test [19]; 50 µg/mL (≈ 135 µM) in test [20]; 8.2 µg/mL (≈ 22.1 µM) in test [21]. The MIC is 50 µg/mL (≈ 135 µM) in test [22]; 7.8 µg/mL (≈ 21.1 µM) in [23]; 25 µg/mL (≈ 67.5 µM) in test [24]; 7.8 µg/mL (≈ 21.1 µM) in test [26]; 50 µg/mL (≈ 135 µM) in test [27]; under 1.6 µg/mL in [28]. The IC50 in test [2] was over 2700 µM; in test [5] it was 250 µg/mL (≈ 675 µM). In test [4], this compound yielded an MFC of 6.25 µg/mL (≈ 16.9 µM). Further, the “inhibition zone (IZ)” value in [25] turned out to be 10 mm.

On to `C/C=C/C=C/C=C/C1=CC2=CC(=O)[C@](C)(OC(=O)C[C@H](C)O)C(=O)C23OC3O1` (stereo not given in full), for which the MIC turned out to be 50 µg/mL in test [1]; 25 µg/mL (≈ 64.7 µM) in test [6]; 15.6 µg/mL (≈ 40.4 µM) in test [8]; 3.12 µg/mL (≈ 8.07 µM) in [9]; 8.3 µg/mL (≈ 21.5 µM) in test [10]; 6.25 µg/mL (≈ 16.2 µM) in test [11]. The MIC in test [4] was determined as 6.25 µg/mL (≈ 16.2 µM); in [12] it was 12.5 µg/mL (≈ 32.3 µM); in test [13], 9.4 µg/mL (≈ 24.3 µM); in [14], 29.2 µg/mL (≈ 75.6 µM); in [17] it was 1.6 µg/mL (≈ 4.14 µM); in test [18] it was 18.8 µg/mL (≈ 48.7 µM). Besides, the MIC in [19] was determined as 37.5 µg/mL (≈ 97 µM); in [20], 62.5 µg/mL (≈ 162 µM); in test [21], 5.9 µg/mL (≈ 15.3 µM); in [22], 83.3 µg/mL (≈ 216 µM); in [23], 3.9 µg/mL (≈ 10.1 µM); in test [24], 20.3 µg/mL (≈ 52.5 µM). The values for the minimal inhibitory concentration (MIC) in test [26], in test [27] and in test [28] were 7.8 µg/mL (≈ 20.2 µM), 25 µg/mL (≈ 64.7 µM) and under 1.6 µg/mL, respectively. Moreover, the values for the IC50 in test [2] and in [5] were over 2590 µM and 160 µg/mL (≈ 414 µM), respectively. The compound also came in with an MFC in [4] of 25 µg/mL (≈ 64.7 µM). In test [16], the outcome was Active. In addition, in test [25], the “inhibition zone (IZ)” value is 8 mm.
